According to ChEMBL document CHEMBL2321812 (J Med Chem, 2013):
Calls of active or inactive are those of the source. The calls are words filed in the database; no cut-off is given here.

Experiments:
[1] = Cmax in female ICR mouse at 5 mg/kg, ip; format: ADME, organism-based; design: dose 5 mg/kg, route intraperitoneal; details: in vivo
Procedure, shortened: (§1)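 Male and female ICR mice (18.2-26.0 g) got 5 mg/kg i.p. in 5% DMSO/50% PEG400/45% saline. Terminal cardiac blood was drawn after CO2 euthanasia at 5, 15, 30 min and 1, 2, 4, 8, 24 h.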

[2] = Half life in male ICR mouse at 5 mg/kg, ip; format: ADME, organism-based; design: dose 5 mg/kg, route intraperitoneal; details: in vivo; procedure, shortened: as §1
[3] = Half life in female ICR mouse at 5 mg/kg, ip; format: ADME, organism-based; design: dose 5 mg/kg, route intraperitoneal; details: in vivo; procedure, shortened: as §1
[4] = Cmax in female ICR mouse at 1 mg/kg, iv; format: ADME, organism-based; design: dose 1 mg/kg, route intravenous; details: in vivo
Procedure, shortened: (§2)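 Single 1 mg/kg i.v. injection to male and female ICR mice (18.2-26.0 g) in 5% DMSO/50% PEG400/45% saline. Blood was taken by cardiac puncture after CO2 euthanasia at 5, 15, 30 min and 1, 2, 4, 8, 24 h post dose.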

[5] = Mean residence time (0 to infinity) in male ICR mouse at 1 mg/kg, iv; format: ADME, organism-based; design: dose 1 mg/kg, route intravenous; details: in vivo; procedure, shortened: as §2
[6] = AUC (0 to t) in female ICR mouse at 5 mg/kg, ip; format: ADME, organism-based; design: dose 5 mg/kg, route intraperitoneal; details: plasma; procedure, shortened: as §1
[7] = Cmax in male ICR mouse at 5 mg/kg, ip; format: ADME, organism-based; design: dose 5 mg/kg, route intraperitoneal; details: in vivo; procedure, shortened: as §1
[8] = Half life in female ICR mouse at 5 mg/kg, po; format: ADME, organism-based; design: dose 5 mg/kg, route oral; details: in vivo
Procedure, shortened: (§3)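 Oral gavage at 5 mg/kg in 10% NMP/60% PEG400/30% saline to overnight-fasted (10-15 h) male and female ICR mice (18.2-26.0 g). Blood was taken by cardiac puncture after CO2 euthanasia at 5, 15, 30 min and 1, 2, 4, 8, 24 h.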

[9] = Tmax in female ICR mouse at 5 mg/kg, po; format: ADME, organism-based; design: dose 5 mg/kg, route oral; details: in vivo; procedure, shortened: as §3
[10] = Cmax in female ICR mouse at 5 mg/kg, po; format: ADME, organism-based; design: dose 5 mg/kg, route oral; details: in vivo; procedure, shortened: as §3
[11] = AUC (0 to infinity) in female ICR mouse at 5 mg/kg, po; format: ADME, organism-based; design: time infinity, dose 5 mg/kg, route oral; details: plasma; procedure, shortened: as §3
[12] = AUC (0 to t) in male ICR mouse at 5 mg/kg, po; format: ADME, organism-based; design: dose 5 mg/kg, route oral; details: plasma; procedure, shortened: as §3
[13] = Bioavailability in female ICR mouse measured from AUC (0 to infinity) at 5 mg/kg, ip; format: ADME, organism-based; details: in vivo
Procedure, shortened: (§4)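 Intraperitoneal dosing was 5 mg/kg, referenced to 1 mg/kg i.v., both in 5% DMSO/50% PEG400/45% saline, in male and female ICR mice. Plasma was sampled from 5 min to 24 h and measured by HPLC-MS/MS.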

[14] = system: Mus musculus; test: Bioavailability in female ICR mouse measured from AUC (0 to t) at 5 mg/kg, ip; format: ADME, organism-based; details: in vivo; procedure, shortened: as §4
[15] = target: Cytochrome P450 3A4 (Homo sapiens, UniProt P08684); test: Inhibition of CYP3A4 (unknown origin)
Cytochrome P450 3A4, sequence (P08684 whole entry): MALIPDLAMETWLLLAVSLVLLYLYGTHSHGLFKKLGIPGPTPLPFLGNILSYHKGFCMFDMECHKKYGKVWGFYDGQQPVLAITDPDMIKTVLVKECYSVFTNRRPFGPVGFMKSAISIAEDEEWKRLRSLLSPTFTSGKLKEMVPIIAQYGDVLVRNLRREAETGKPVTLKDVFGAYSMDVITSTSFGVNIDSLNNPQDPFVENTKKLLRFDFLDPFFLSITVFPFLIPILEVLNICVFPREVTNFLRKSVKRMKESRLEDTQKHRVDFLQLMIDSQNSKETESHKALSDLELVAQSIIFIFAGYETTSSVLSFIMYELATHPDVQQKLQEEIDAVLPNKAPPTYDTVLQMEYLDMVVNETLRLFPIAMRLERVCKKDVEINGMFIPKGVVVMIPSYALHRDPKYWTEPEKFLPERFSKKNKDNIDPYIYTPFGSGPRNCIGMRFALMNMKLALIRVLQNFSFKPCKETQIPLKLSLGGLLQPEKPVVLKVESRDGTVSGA

[16] = AUC (0 to infinity) in male ICR mouse at 5 mg/kg, po; format: ADME, organism-based; design: time infinity, dose 5 mg/kg, route oral; details: plasma; procedure, shortened: as §3
[17] = Clearance in female ICR mouse at 1 mg/kg, iv; format: ADME, organism-based; design: dose 1 mg/kg, route intravenous; details: in vivo; procedure, shortened: as §2
[18] = Tmax in female ICR mouse at 5 mg/kg, ip; format: ADME, organism-based; design: dose 5 mg/kg, route intraperitoneal; details: in vivo; procedure, shortened: as §1
[19] = Oral bioavailability in female ICR mouse measured from AUC (0 to infinity) at 5 mg/kg; format: ADME, organism-based; details: in vivo
Procedure, shortened: (§5)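 Oral 5 mg/kg (10% NMP/60% PEG400/30% saline, after 10-15 h fast) was compared with 1 mg/kg i.v. (5% DMSO/50% PEG400/45% saline) in male and female ICR mice. Plasma from 5 min to 24 h was measured by HPLC-MS/MS.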

[20] = Bioavailability in male ICR mouse measured from AUC (0 to infinity) at 5 mg/kg, ip; format: ADME, organism-based; details: in vivo; procedure, shortened: as §4
[21] = AUC (0 to t) in male ICR mouse at 5 mg/kg, ip; format: ADME, organism-based; design: dose 5 mg/kg, route intraperitoneal; details: plasma; procedure, shortened: as §1
[22] = Tmax in male ICR mouse at 1 mg/kg, iv; format: ADME, organism-based; design: dose 1 mg/kg, route intravenous; details: in vivo; procedure, shortened: as §2
[23] = AUC (0 to t) in female ICR mouse at 1 mg/kg, iv; format: ADME, organism-based; design: dose 1 mg/kg, route intravenous; details: plasma; procedure, shortened: as §2
[24] = AUC (0 to infinity) in male ICR mouse at 1 mg/kg, iv; format: ADME, organism-based; design: time infinity, dose 1 mg/kg, route intravenous; details: plasma; procedure, shortened: as §2
[25] = Oral bioavailability in female ICR mouse measured from AUC (0 to t) at 5 mg/kg; format: ADME, organism-based; details: in vivo; procedure, shortened: as §5
[26] = Half life in male ICR mouse at 5 mg/kg, po; format: ADME, organism-based; design: dose 5 mg/kg, route oral; details: in vivo; procedure, shortened: as §3
[27] = AUC (0 to infinity) in male ICR mouse at 5 mg/kg, ip; format: ADME, organism-based; design: time infinity, dose 5 mg/kg, route intraperitoneal; details: plasma; procedure, shortened: as §1
[28] = Clearance in male ICR mouse at 1 mg/kg, iv; format: ADME, organism-based; design: dose 1 mg/kg, route intravenous; details: in vivo; procedure, shortened: as §2
[29] = Apparent volume of distribution in female ICR mouse at 1 mg/kg, iv; format: ADME, organism-based; design: dose 1 mg/kg, route intravenous; details: in vivo, read-out: Vz; procedure, shortened: as §2
[30] = Mean residence time (0 to infinity) in male ICR mouse at 5 mg/kg, po; format: ADME, organism-based; design: dose 5 mg/kg, route oral; details: in vivo; procedure, shortened: as §3
[31] = Oral bioavailability in male ICR mouse measured from AUC (0 to t) at 5 mg/kg; format: ADME, organism-based; details: in vivo; procedure, shortened: as §5
[32] = Tmax in female ICR mouse at 1 mg/kg, iv; format: ADME, organism-based; design: dose 1 mg/kg, route intravenous; details: in vivo; procedure, shortened: as §2
[33] = Mean residence time (0 to infinity) in female ICR mouse at 5 mg/kg, po; format: ADME, organism-based; design: dose 5 mg/kg, route oral; details: in vivo; procedure, shortened: as §3
[34] = Apparent volume of distribution in male ICR mouse at 1 mg/kg, iv; format: ADME, organism-based; design: dose 1 mg/kg, route intravenous; details: in vivo, read-out: Vz; procedure, shortened: as §2
[35] = Mean residence time (0 to infinity) in female ICR mouse at 5 mg/kg, ip; format: ADME, organism-based; design: dose 5 mg/kg, route intraperitoneal; details: in vivo; procedure, shortened: as §1
[36] = Oral bioavailability in male ICR mouse measured from AUC (0 to infinity) at 5 mg/kg; format: ADME, organism-based; details: in vivo; procedure, shortened: as §5
[37] = AUC (0 to t) in female ICR mouse at 5 mg/kg, po; format: ADME, organism-based; design: dose 5 mg/kg, route oral; details: plasma; procedure, shortened: as §3
[38] = Cmax in male ICR mouse at 5 mg/kg, po; format: ADME, organism-based; design: dose 5 mg/kg, route oral; details: in vivo; procedure, shortened: as §3
[39] = Tmax in male ICR mouse at 5 mg/kg, po; format: ADME, organism-based; design: dose 5 mg/kg, route oral; details: in vivo
Procedure, shortened: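 Male and female ICR mice (18.2-26.0 g), fasted overnight (10-15 h) before oral dosing; single gavage at 5 mg/kg in 10% NMP, 60% PEG400, 30% saline. Blood taken by cardiac puncture after CO2 euthanasia at 5, 15, 30 min and 1, 2, 4, 8, 24 h. Heparinised plasma assayed by HPLC-MS/MS. Tmax is the time to reach Cmax.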

[40] = AUC (0 to infinity) in female ICR mouse at 5 mg/kg, ip; format: ADME, organism-based; design: time infinity, dose 5 mg/kg, route intraperitoneal; details: plasma; procedure, shortened: as §1
[41] = Tmax in male ICR mouse at 5 mg/kg, ip; format: ADME, organism-based; design: dose 5 mg/kg, route intraperitoneal; details: in vivo; procedure, shortened: as §1
[42] = AUC (0 to infinity) in female ICR mouse at 1 mg/kg, iv; format: ADME, organism-based; design: time infinity, dose 1 mg/kg, route intravenous; details: plasma; procedure, shortened: as §2
[43] = AUC (0 to t) in male ICR mouse at 1 mg/kg, iv; format: ADME, organism-based; design: dose 1 mg/kg, route intravenous; details: plasma; procedure, shortened: as §2
[44] = Mean residence time (0 to infinity) in male ICR mouse at 5 mg/kg, ip; format: ADME, organism-based; design: dose 5 mg/kg, route intraperitoneal; details: in vivo; procedure, shortened: as §1
[45] = target: Poly [ADP-ribose] polymerase 1 (Homo sapiens) (UniProt P09874); test: Inhibition of PARP1 (unknown origin) up to 20 uM by NAD+-dependent autopoly(ADP ribosyl)lation assay
Poly [ADP-ribose] polymerase 1 (Homo sapiens), sequence (P09874 whole entry): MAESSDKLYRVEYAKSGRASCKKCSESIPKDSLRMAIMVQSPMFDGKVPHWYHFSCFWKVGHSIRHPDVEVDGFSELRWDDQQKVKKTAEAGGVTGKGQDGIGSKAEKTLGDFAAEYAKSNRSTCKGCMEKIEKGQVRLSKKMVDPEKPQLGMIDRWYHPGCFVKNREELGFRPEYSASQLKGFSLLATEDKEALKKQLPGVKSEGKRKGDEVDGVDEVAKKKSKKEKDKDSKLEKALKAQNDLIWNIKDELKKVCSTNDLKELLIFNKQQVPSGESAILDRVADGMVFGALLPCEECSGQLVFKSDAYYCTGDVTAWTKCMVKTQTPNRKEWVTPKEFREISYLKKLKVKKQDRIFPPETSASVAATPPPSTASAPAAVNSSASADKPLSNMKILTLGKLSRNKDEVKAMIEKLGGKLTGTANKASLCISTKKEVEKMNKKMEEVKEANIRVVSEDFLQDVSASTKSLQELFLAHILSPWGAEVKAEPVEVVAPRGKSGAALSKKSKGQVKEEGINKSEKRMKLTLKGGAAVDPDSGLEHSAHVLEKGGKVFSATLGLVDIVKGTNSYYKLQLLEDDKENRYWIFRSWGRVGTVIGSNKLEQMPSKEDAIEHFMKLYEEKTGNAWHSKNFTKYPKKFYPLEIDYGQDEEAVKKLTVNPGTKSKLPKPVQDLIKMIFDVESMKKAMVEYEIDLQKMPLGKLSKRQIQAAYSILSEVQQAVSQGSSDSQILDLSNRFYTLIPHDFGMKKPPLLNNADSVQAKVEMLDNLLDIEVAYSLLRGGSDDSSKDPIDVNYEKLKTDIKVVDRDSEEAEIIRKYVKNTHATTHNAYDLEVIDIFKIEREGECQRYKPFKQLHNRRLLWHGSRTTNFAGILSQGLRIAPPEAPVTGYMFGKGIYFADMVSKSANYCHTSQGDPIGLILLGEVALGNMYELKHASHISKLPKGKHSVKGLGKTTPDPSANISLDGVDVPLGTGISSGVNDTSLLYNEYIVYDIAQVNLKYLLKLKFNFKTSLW
Procedure, shortened: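 PARP1 was tested with a chemiluminescent poly(ADP-ribosyl)ation assay kit over a range of concentrations. Each point was run in duplicate and the experiment was done twice. Luminescence was read and IC50 was fitted to a Langmuir binding isotherm.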

[46] = Cmax in male ICR mouse at 1 mg/kg, iv; format: ADME, organism-based; design: dose 1 mg/kg, route intravenous; details: in vivo; procedure, shortened: as §2
[47] = Mean residence time (0 to infinity) in female ICR mouse at 1 mg/kg, iv; format: ADME, organism-based; design: dose 1 mg/kg, route intravenous; details: in vivo; procedure, shortened: as §2
[48] = system: Mus musculus; test: Bioavailability in male ICR mouse measured from AUC (0 to t) at 5 mg/kg, ip; format: ADME, organism-based; details: in vivo; procedure, shortened: as §4
[49] = Half life in female ICR mouse at 1 mg/kg, iv; format: ADME, organism-based; design: dose 1 mg/kg, route intravenous; details: in vivo; procedure, shortened: as §2

Cmax [1]: 2660 ng/mL | half-life [2]: 2.89 h | half-life [3]: 2.73 h | Cmax [4]: 462 ng/mL | MRT inf [5]: 4.1 h | AUC(0-t) [6]: 14100 ng·h/mL | Cmax [7]: 2360 ng/mL | half-life [8]: 2.63 h | Tmax [9]: 2 h | Cmax [10]: 871 ng/mL | AUC(0-inf) [11]: 6750 ng·h/mL | AUC(0-t) [12]: 8250 ng·h/mL | bioavailability [13]: 122% | F [14]: 152% | IC50 [15]: > 25 µM | AUC(0-inf) [16]: 8270 ng·h/mL | clearance [17]: 7.17 mL/min/kg | Tmax [18]: 0.5 h | bioavailability [19]: 59% | bioavailability [20]: 133% | AUC(0-t) [21]: 11200 ng·h/mL | Tmax [22]: 0.25 h | AUC(0-t) [23]: 1850 ng·h/mL | AUC(0-inf) [24]: 1680 ng·h/mL | bioavailability [25]: 72.7% | half-life [26]: 2.6 h | AUC(0-inf) [27]: 11200 ng·h/mL | clearance [28]: 10 mL/min/kg | Vd [29]: 2.2 L/kg | MRT inf [30]: 5.1 h | bioavailability [31]: 116% | Tmax [32]: 0.5 h | MRT inf [33]: 5.1 h | Vd [34]: 2.7 L/kg | MRT inf [35]: 4.6 h | bioavailability [36]: 99% | AUC(0-t) [37]: 6740 ng·h/mL | Cmax [38]: 967 ng/mL | Tmax [39]: 0.25 h | AUC(0-inf) [40]: 14100 ng·h/mL | Tmax [41]: 0.5 h | AUC(0-inf) [42]: 2300 ng·h/mL | AUC(0-t) [43]: 1420 ng·h/mL | MRT inf [44]: 4.8 h | inhibition [45]: inactive | Cmax [46]: 434 ng/mL | MRT inf [47]: 4.8 h | F [48]: 157% | half-life [49]: 3.46 h
Compound: CS(=O)(=O)c1ccc(-c2nnc(/C=C/c3nnc(-c4ccc(C#N)cc4)o3)n2-c2ccccc2Cl)nc1
